The record followed here is ChEMBL document CHEMBL1759994, “The discovery and synthesis of potent zwitterionic inhibitors of renin” (Bioorg Med Chem Lett, 2011).

Data set [1] in a line: Oral bioavailability in Sprague-Dawley rat at 30 mg/kg as 0.5% methocel suspension. The settings on record: in vivo. Type of data set: ADME, organism-based.
The test system of data set [2] is Blood. The data set can be described thus: Metabolic stability in rhesus monkey whole blood assessed as conversion to (1R,2R)-2-((3-(((3R,4S)-N-cyclopropyl-4-(4-(2-(2,6-dichloro-4-methylphenoxy)ethoxy)phenyl)piperidine-3-carboxamido)methyl)-5-(3-methoxypropyl)phenoxy)methyl)cyclopropanecarboxylic acid after 20 mins. Type of data set: ADME, tissue-based, Macaca mulatta.

Data set [3] relates to Liver. As to the kind of experiment: Metabolic stability in human liver S9 fraction assessed as conversion to (1R,2R)-2-((3-(((3R,4S)-N-cyclopropyl-4-(4-(2-(2,6-dichloro-4-methylphenoxy)ethoxy)phenyl)piperidine-3-carboxamido)methyl)-5-(3-methoxypropyl)phenoxy)methyl)cyclopropanecarboxylic acid after 20 mins. The settings on record: s9, 20 min. Format: ADME, subcellular. The method in brief: (§1)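 Prodrugs were incubated for 20 min in rat or human whole blood, or in rat or human liver S9 fraction (n = 2). The read-out was % conversion to the parent carboxylic acid.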

Data set [4] concerns Liver. As to the kind of experiment: Metabolic stability in Sprague-Dawley rat liver S9 fraction assessed as conversion to (1R,2R)-2-((3-(((3R,4S)-N-cyclopropyl-4-(4-(2-(2,6-dichloro-4-methylphenoxy)ethoxy)phenyl)piperidine-3-carboxamido)methyl)-5-(3-methoxypropyl)phenoxy)methyl)cyclopropanecarboxylic acid after 20 mins. Format: ADME, subcellular. The settings on record: s9, 20 min. The method in brief:
as §1

The nature of data set [5]: Metabolic stability in dog whole blood assessed as conversion to (1R,2R)-2-((3-(((3R,4S)-N-cyclopropyl-4-(4-(2-(2,6-dichloro-4-methylphenoxy)ethoxy)phenyl)piperidine-3-carboxamido)methyl)-5-(3-methoxypropyl)phenoxy)methyl)cyclopropanecarboxylic acid after 20 mins. Format: ADME, tissue-based, Canis lupus familiaris.
Data set [6] concerns the target T1, Cytochrome P450 3A4 (Homo sapiens, UniProt P08684). As to the kind of experiment: Inhibition of human CYP3A4 in human liver microsomes assessed as formation of 6beta-hydroxy-testosterone using testosterone as substrate by high throughput mass spectrometry in absence of NADPH. Type of data set: ADME, Microsome.
The subject of data set [7] is Blood. The data set can be described thus: Metabolic stability in human whole blood assessed as conversion to (1R,2R)-2-((3-(((3R,4S)-N-cyclopropyl-4-(4-(2-(2,6-dichloro-4-methylphenoxy)ethoxy)phenyl)piperidine-3-carboxamido)methyl)-5-(3-methoxypropyl)phenoxy)methyl)cyclopropanecarboxylic acid after 20 mins. Format: ADME, tissue-based. The method in brief: as §1
For the next data set, the target named is CYP3A4 (Homo sapiens, UniProt P08684). The data set can be described thus: Ratio of IC50 for human CYP3A4 in absence of NADPH to IC50 for human CYP3A4 preincubated for 30 mins in presence of NADPH. The conditions noted are these: read-out: Ratio IC50.
Sequence of CYP3A4 (P08684 whole entry): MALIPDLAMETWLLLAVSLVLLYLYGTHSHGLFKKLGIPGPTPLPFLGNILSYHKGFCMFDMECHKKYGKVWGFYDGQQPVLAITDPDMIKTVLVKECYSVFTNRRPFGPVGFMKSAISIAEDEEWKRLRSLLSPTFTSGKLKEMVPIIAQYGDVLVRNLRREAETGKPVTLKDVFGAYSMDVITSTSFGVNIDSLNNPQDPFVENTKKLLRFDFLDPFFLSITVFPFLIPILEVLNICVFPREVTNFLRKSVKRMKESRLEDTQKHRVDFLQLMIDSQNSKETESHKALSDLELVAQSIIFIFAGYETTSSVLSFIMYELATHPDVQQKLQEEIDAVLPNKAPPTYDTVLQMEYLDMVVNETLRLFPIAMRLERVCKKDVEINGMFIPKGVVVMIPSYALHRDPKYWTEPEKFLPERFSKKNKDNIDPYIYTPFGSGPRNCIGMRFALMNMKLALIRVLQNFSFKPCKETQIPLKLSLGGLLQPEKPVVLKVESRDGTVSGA
Data set [8] deals with Blood. As to the kind of experiment: Metabolic stability in Sprague-Dawley rat whole blood assessed as conversion to (1R,2R)-2-((3-(((3R,4S)-N-cyclopropyl-4-(4-(2-(2,6-dichloro-4-methylphenoxy)ethoxy)phenyl)piperidine-3-carboxamido)methyl)-5-(3-methoxypropyl)phenoxy)methyl)cyclopropanecarboxylic acid after 20 mins. Type of data set: ADME, tissue-based. The method in brief:
as §1

The target in data set [9] is Voltage-gated inwardly rectifying potassium channel KCNH2 (Homo sapiens, UniProt Q12809). As to the kind of experiment: Binding affinity to human ERG.
Sequence of Voltage-gated inwardly rectifying potassium channel KCNH2 (Q12809 whole entry): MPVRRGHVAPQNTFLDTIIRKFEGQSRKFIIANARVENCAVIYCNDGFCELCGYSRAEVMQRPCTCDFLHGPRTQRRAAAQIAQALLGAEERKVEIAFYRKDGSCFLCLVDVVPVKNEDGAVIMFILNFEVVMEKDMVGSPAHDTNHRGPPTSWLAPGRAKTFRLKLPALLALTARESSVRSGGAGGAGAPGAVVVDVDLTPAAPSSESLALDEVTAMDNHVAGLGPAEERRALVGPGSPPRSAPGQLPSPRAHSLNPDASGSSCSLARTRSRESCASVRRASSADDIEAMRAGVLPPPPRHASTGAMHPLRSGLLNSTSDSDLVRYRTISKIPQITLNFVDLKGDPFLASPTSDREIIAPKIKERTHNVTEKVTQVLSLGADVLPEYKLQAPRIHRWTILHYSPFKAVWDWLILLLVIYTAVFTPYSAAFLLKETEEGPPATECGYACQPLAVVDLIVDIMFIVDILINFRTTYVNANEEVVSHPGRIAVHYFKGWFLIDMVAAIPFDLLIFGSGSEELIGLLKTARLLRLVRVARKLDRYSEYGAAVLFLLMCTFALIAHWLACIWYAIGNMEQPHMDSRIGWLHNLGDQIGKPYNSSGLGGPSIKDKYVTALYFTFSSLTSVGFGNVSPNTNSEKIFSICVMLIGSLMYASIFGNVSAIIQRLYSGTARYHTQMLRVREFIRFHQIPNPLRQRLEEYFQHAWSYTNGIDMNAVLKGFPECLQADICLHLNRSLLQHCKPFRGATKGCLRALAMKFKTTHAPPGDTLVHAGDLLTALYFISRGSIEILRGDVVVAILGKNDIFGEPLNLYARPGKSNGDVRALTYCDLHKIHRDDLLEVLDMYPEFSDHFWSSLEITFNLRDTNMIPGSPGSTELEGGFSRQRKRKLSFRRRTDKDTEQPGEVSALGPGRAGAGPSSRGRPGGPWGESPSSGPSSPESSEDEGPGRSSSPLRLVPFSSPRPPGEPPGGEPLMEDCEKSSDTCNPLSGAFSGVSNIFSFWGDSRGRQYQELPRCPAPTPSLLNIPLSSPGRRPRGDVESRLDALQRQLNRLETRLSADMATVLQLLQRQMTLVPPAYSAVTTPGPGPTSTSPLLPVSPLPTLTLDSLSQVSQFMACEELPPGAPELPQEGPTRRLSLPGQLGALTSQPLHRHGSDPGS
The target of data set [10] is T1, Cytochrome P450 3A4. As to the kind of experiment: Inhibition of human CYP3A4 in human liver microsomes assessed as formation of 6beta-hydroxy-testosterone using testosterone as substrate by high throughput mass spectrometry preincubated for 30 mins in presence of NADPH. Type of data set: ADME, Microsome.
The target of data set [11] is T2, Renin (Homo sapiens, UniProt P00797).
T2 sequence (P00797 whole entry): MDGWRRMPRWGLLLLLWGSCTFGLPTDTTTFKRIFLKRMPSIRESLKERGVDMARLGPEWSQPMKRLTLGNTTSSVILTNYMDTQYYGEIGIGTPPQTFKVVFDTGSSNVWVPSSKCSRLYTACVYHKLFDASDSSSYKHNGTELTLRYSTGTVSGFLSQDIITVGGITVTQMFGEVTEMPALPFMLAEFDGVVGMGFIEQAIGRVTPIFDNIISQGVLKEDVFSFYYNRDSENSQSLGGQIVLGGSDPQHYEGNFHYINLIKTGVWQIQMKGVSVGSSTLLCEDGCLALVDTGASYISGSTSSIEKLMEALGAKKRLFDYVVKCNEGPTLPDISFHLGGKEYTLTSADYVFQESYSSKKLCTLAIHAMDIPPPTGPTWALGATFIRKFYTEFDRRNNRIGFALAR
As to the kind of experiment: Inhibition of human recombinant renin in PBS buffer using tetradecapeptide at pH 7.4.

Data set [12] can be described thus: AUC (0 to 24 hrs) in Beagle dog at 3 mg/kg, po in 0.5% methocel. On the set-up: time < 24 hr, dose 3 mg/kg, route oral. Type of data set: ADME, organism-based, Canis lupus familiaris. The settings on record: plasma.
Data set [13] is described as follows: Oral bioavailability in Beagle dog at 3 mg/kg in 0.5% methocel. Type of data set: ADME, organism-based, Canis lupus familiaris. The settings on record: in vivo.
Data set [14] in a line: AUC (0 to 24 hrs) in Sprague-Dawley rat at 30 mg/kg, po as 0.5% methocel suspension. On the set-up: time < 24 hr, dose 30 mg/kg, route oral. Type of data set: ADME, organism-based. The conditions noted are these: plasma.
Data set [15] addresses T2, Renin. The data set can be described thus: Inhibition of human recombinant renin in human citreated-plasma.
A short description of data set [16]: AUC (0 to 24 hrs) in Sprague-Dawley rat at 30 mg/kg, po in Ca salt in 0.5% methocel. Type of data set: ADME, organism-based. The settings on record: plasma. Further details: time < 24 hr, dose 30 mg/kg, route oral.
Data set [17] in a line: AUC (0 to 24 hrs) in Sprague-Dawley rat at 30 mg/kg, po in 60% PEG 200 at PH 2.5. Format: ADME, organism-based. On the set-up: time < 24 hr, dose 30 mg/kg, route oral. The conditions noted are these: plasma.
Data set [18] is described as follows: Oral bioavailability in Sprague-Dawley rat at 30 mg/kg in 60% PEG 200. Type of data set: ADME, organism-based. The conditions noted are these: in vivo.
Data set [19] is described as follows: AUC (0 to 24 hrs) in Sprague-Dawley rat at 30 mg/kg, po in 60% PEG 200. Format: ADME, organism-based. Further details: time < 24 hr, dose 30 mg/kg, route oral. The conditions noted are these: plasma.
Data set [20] can be described thus: AUC (0 to 24 hrs) in Sprague-Dawley rat at 30 mg/kg, po in Na salt in 0.5% methocel. Type of data set: ADME, organism-based. On the set-up: time < 24 hr, dose 30 mg/kg, route oral. The conditions noted are these: plasma.
Data set [21] is described as follows: Oral bioavailability in Sprague-Dawley rat at 30 mg/kg in Na salt in 0.5% methocel. Format: ADME, organism-based. The conditions noted are these: in vivo.
Data set [22] can be described thus: Oral bioavailability in Sprague-Dawley rat at 30 mg/kg in Ca salt in 0.5% methocel. Format: ADME, organism-based. The settings on record: in vivo.
Data set [23] is described as follows: AUC (0 to 24 hrs) in Sprague-Dawley rat at 30 mg/kg, po in lyposin 2. Type of data set: ADME, organism-based. On the set-up: time < 24 hr, dose 30 mg/kg, route oral. The conditions noted are these: plasma.
Data set [24] can be described thus: Oral bioavailability in Sprague-Dawley rat at 30 mg/kg in peanut oil. Format: ADME, organism-based. The settings on record: in vivo.
Data set [25] can be described thus: AUC (0 to 24 hrs) in Sprague-Dawley rat at 30 mg/kg, po in peanut oil. Type of data set: ADME, organism-based. On the set-up: time < 24 hr, dose 30 mg/kg, route oral. The settings on record: plasma.
Data set [26] can be described thus: Oral bioavailability in Sprague-Dawley rat at 30 mg/kg in lyposin 2. Type of data set: ADME, organism-based. The conditions noted are these: in vivo.
Data set [27] in a line: Bioavailability in Sprague-Dawley rat at 20 mg/kg, intra-duodenum in 5% dextrose. Type of data set: ADME, organism-based. The settings on record: in vivo. The method in brief: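 Rats were dosed directly into the duodenum at 20 mg/kg in 5% dextrose, 1 mL/kg. Bioavailability was calculated for the parent carboxylic acid.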
The nature of data set [28]: Clearance in Sprague-Dawley rat at 30 mg/kg, po in 0.5% methocel and 3 to 5 mg/kg, iv in 60% PEG 200. The conditions noted are these: in vivo.
A short description of data set [29]: Oral bioavailability in Sprague-Dawley rat at 30 mg/kg in 60% PEG 200 at PH 2.5. Type of data set: ADME, organism-based. The conditions noted are these: in vivo.

T1 sequence (P08684 whole entry): as the sequence (P08684 whole entry) above

With `CCOC(=O)[C@H]1C[C@@H]1COc1cc(CCCOC)cc(CN(C(=O)[C@H]2CNCC[C@@H]2c2ccc(OCCOc3c(Cl)cc(C)cc3Cl)cc2)C2CC2)c1`, the bioavailability in data set [1] is 52%; in [13], 6%. The Activity with Blood [2] was found to be 15%; with Liver [3], 56%; in the data set on Liver [4], 60%; in [5], 2%; in the data set on Blood [7], 3%; with Blood [8] it was 99%. Also, the IC50 turned out to be 19300 nM on Cytochrome P450 3A4 [6], 1400 nM on Cytochrome P450 3A4 [10], 0.064 nM at Renin [11] and 11 nM on Renin [15]. Moreover, the IC50 shift on CYP3A4 was 14. Moreover, affinity in data set [9] was put at a Ki of 80 nM. Besides, the AUC(0-t) at 24 h in data set [12] was determined as 0.01 µM·h; in data set [14], 5.7 µM·h.
Consider `COCCCc1cc(CN(C(=O)[C@H]2CNCC[C@@H]2c2ccc(OCCOc3c(Cl)cc(C)cc3Cl)cc2)C2CC2)cc(OC[C@H]2C[C@@H]2C(=O)O)c1`, for which the bioavailability is 1% in [1]; 4% in [18]; 1% in data set [21]; 0% in [22]; 1% in data set [24]; 0% in data set [26]. Besides, the results for the bioavailability in [27] and in [29] were 0% and 1%, respectively. In addition, the AUC(0-t) at 24 h in data set [16] is 0.3 µM·h; in [17], 0.1 µM·h; in data set [19], 0.5 µM·h; in data set [20], 0.1 µM·h; in data set [23], 0.03 µM·h; in data set [25] it was 0.1 µM·h. The molecule also came in with an AUC(0-t) at 24 h in [14] of 0.1 µM·h. The IC50 is greater than 50000 nM at Cytochrome P450 3A4 [6], greater than 50000 nM on Cytochrome P450 3A4 [10], 0.027 nM at Renin [11] and 1.1 nM on Renin [15]. Also, the Ki in [9] came out at 1070 nM. The clearance in [28] worked out at 60 mL/min/kg.

Broadly, the bioavailability is the share of a dose that reaches the circulation, judged against a reference dose that is usually intravenous. Broadly, the IC50 is the concentration at which inhibition is half-maximal. Broadly, the Ki is a measure of affinity in units of concentration, obtained from inhibition or displacement. Broadly, the AUC(0-t) is exposure summed from dosing to a finite time, without extrapolation to infinity.
